Activity calls are given as the source filed them. The calls are words filed in the database; no cut-off is given here.
Columns and labels:
[1] = Cytotoxicity against rat IEC-6 cells assessed as cell survival at 10 uM after 72 hrs by MTT assay relative to control; assay type: cell-based; conditions: read-out: Survival
[2] = molecular target: T1, X-box-binding protein 1 (Rattus norvegicus) (UniProt Q9R1S4); test: Transactivation of XBP1 in rat IEC-6 cells at 10 uM after 48 hrs by dual luciferase reporter gene assay relative to con2; assay type: cell-based
T1 sequence (whole entry): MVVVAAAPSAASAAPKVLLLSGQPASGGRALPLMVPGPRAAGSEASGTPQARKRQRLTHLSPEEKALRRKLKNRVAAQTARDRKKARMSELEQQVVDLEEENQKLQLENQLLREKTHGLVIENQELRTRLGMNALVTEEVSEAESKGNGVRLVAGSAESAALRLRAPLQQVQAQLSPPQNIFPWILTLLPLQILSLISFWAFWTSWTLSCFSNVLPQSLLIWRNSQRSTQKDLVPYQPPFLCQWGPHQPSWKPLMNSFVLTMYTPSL
Procedure, shortened: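 XBP 1 transcriptional activation measured by dual luciferase reporter detection. Con 2 is the pGL3-basic vector control, and activation is expressed as a fold ratio against it. Con 1 serves as background contrast, and 8-oxodihydrocoptisine is the positive control. Compounds are tested at 10 μM.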

SMILES	viability at 72 h, 10 µM [1] [%]	fold change (FC) [2]	Activity [2]
CC(C)[C@@]12CC[C@@](C)(O1)[C@H](O)CC/C(C=O)=C/CC[C@@]1(C)O[C@@H]1C2	87	1.6	
C/C1=C\C[C@]2(C(C)C)CC[C@@](C)(O2)[C@@H]2CC[C@@](C)(O2)[C@@H](O)CC1=O (relative stereo)	87		Active
C/C1=C\CC[C@@]2(C)O[C@@H]2C[C@]2(C(C)C)CC[C@@](C)(O2)[C@H](O)CC1	87		Active
CC(C)[C@@]12CC[C@@](C)(O1)[C@@H]1CC[C@@](C)(O1)[C@@H](O)C[C@@H]1O[C@@]1(C)[C@H](O)C2	87		Active
C/C1=C\CC[C@]2(C)O[C@H]2C[C@]2(C(C)C)CC[C@@](C)(O2)[C@H](O)CC1=O (relative stereo)	87		Active
C/C1=C\[C@@H](O)C[C@@]2(C)O[C@@H]2C[C@]2(C(C)C)CC[C@@](C)(O2)[C@H](O)CC1=O	87	2.5	
C/C1=C\CC[C@@]2(C)O[C@@H]2C[C@]2(C(C)C)CC[C@@](C)(O2)[C@H](O)CC1=O (relative stereo)	87	1.5	
C/C1=C\[C@@H](O)C[C@@]2(C)O[C@@H]2C[C@]2(C(C)C)CC[C@@](C)(O2)[C@H](O)CC1	87		Active
C/C1=C/C[C@@H](O)[C@@]2(C)CC[C@@](C(C)C)(C[C@@H](O)[C@]3(C)CC[C@H]1O3)O2	87	1.5	
O=c1c2c3c(ccc2cc2n1CCc1cc4c(cc1-2)OCO4)OCO3		2.2	

Source: ChEMBL document CHEMBL3632466, “Cembranoids from the Gum Resin of Boswellia carterii as Potential Antiulcerative Colitis Agents” (J Nat Prod, 2015)
